{
  "source": "ChEMBL document CHEMBL4837222",
  "about": "“Design and synthesis of novel benzothiophene analogs as selective estrogen receptor covalent antagonists against breast cancer” (Eur J Med Chem, 2021)",
  "key": {"Estrogen receptor": {"biological_target": "T1, Estrogen receptor (Homo sapiens, UniProt P03372)", "T1 sequence (P03372 whole entry)": "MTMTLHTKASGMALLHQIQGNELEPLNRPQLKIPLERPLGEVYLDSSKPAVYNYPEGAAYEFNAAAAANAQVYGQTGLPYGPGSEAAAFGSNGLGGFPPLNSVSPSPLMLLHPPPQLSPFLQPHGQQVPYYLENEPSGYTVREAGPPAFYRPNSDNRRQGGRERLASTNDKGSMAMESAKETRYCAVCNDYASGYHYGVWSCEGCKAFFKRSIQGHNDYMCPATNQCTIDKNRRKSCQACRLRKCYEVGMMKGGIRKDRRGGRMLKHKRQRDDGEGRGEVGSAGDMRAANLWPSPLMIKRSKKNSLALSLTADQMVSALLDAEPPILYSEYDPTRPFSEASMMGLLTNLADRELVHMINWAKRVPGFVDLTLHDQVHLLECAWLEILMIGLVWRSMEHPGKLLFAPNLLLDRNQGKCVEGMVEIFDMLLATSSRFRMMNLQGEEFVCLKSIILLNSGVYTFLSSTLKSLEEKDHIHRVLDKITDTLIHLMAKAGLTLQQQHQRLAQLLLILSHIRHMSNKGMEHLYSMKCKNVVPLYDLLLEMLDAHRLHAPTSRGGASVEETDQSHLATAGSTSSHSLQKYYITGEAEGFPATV", "assay": "Induction of ERalpha activity in human ishikawa cells assessed as induction of cell proliferation at 156 to 5000 nM measured after 3 days", "type": "cell-based", "details": "72 h, 5 µM, dose 156-5000 nM, time 3 day; call rule not given here"}, "MCF7 [1]": {"system": "MCF7", "assay": "Cell cycle arrest in human MCF7 cells assessed as accumulation at S phase at 5 uM measured after 48 hrs by propidium iodide staining based flow cytometric analysis (reference value: 63.32%)", "type": "functional"}, "MCF7 [2]": {"system": "MCF7", "assay": "Induction of apoptosis in human MCF7 cells assessed as late apoptotic cells at 1 uM incubated for 24 hrs by AnnexinV-FITC/propidium iodide staining based flow cytometric analysis (reference value: 0.7%)", "type": "functional"}, "[3]": {"assay": "Intrinsic clearance in rat", "type": "ADME"}, "MCF7 [4]": {"system": "MCF7", "assay": "Induction of apoptosis in human MCF7 cells assessed as live cells at 10 uM incubated for 24 hrs by AnnexinV-FITC/propidium iodide staining based flow cytometric analysis (reference value: 98.1%)", "type": "functional"}, "[5]": {"biological_target": "T2, Estrogen receptor (Homo sapiens) (UniProt P03372)", "T2 sequence (whole entry)": "T1 sequence (P03372 whole entry)", "assay": "Covalent antagonist activity at ERalpha in human MCF7 cells assessed as decrease in estradiol-induced TFF1 mRNA expression level at 0.25 to 10 uM measured after 24 hrs by RT-PCR analysis", "type": "cell-based", "details": "filed as antagonist, dose 0.25-10 µM", "summary_of_the_method": "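MCF-7 cells stimulated with estradiol, then co-incubated 24 h with compound at 0.25, 0.5, 1 and 10 µM. RNA was reverse-transcribed and GREB1 or TFF1 measured by SYBR Green qPCR: 95 °C 10 min, then 40 cycles of 95 °C 5 s, 60 °C 60 s, 95 °C 15 s. Normalised to GAPDH, ΔΔCT method.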"}, "MCF7 [6]": {"system": "MCF7", "assay": "Cell cycle arrest in human MCF7 cells assessed as accumulation at G2/M phase at 1 uM measured after 48 hrs by propidium iodide staining based flow cytometric analysis (reference value: 12.24%)", "type": "functional"}, "MCF7 [7]": {"system": "MCF7", "assay": "Induction of apoptosis in human MCF7 cells assessed as late apoptotic cells at 10 uM incubated for 24 hrs by AnnexinV-FITC/propidium iodide staining based flow cytometric analysis (reference value: 0.7%)", "type": "functional"}, "[8]": {"assay": "Half life in rat plasma", "type": "ADME, cell-free"}, "MDA-MB-231": {"system": "MDA-MB-231", "assay": "Antiproliferative activity against human MDA-MB-231 cells assessed as reduction in cell growth incubated for 48 hrs by CCK8 assay", "type": "functional, cell-based", "details": "MDA-MB-231, 48 h", "summary_of_the_method": "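CCK-8 viability assay. Cells seeded at 4000/well in 10% FBS medium for 24 h, then given compound diluted from DMSO stocks into 2% FBS medium at 100, 50, 25, 12.5, 6.25 and 3.125 µM (0.1% DMSO final). After 48 h, CCK-8 was added (0.5 mg/mL) for 2 h at 37 °C and OD450 read. Triplicates; IC50 fitted from mean viability.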"}, "MCF7 [9]": {"system": "MCF7", "assay": "Induction of apoptosis in human MCF7 cells assessed as live cells at 5 uM incubated for 24 hrs by AnnexinV-FITC/propidium iodide staining based flow cytometric analysis (reference value: 98.1%)", "type": "functional"}, "MCF7 [10]": {"system": "MCF7", "assay": "Cell cycle arrest in human MCF7 cells assessed as accumulation at S phase at 10 uM measured after 48 hrs by propidium iodide staining based flow cytometric analysis (reference value: 63.32%)", "type": "functional"}},
  "data": [
    {"smiles": "O=C(/C=C/CNCCOc1ccc(Oc2c(-c3ccc(F)cc3)sc3cc(O)ccc23)cc1)N1CCC1", "values": [
      {"measurement": "Activity", "setting": "Estrogen receptor", "result": "Not Active"},
      {"measurement": "Activity", "setting": "MCF7 [1]", "result": 46.98, "unit": "%"},
      {"measurement": "Activity", "setting": "MCF7 [2]", "result": 1.2, "unit": "%"},
      {"measurement": "CLint scaled", "setting": "[3]", "result": 65.1, "unit": "mL/min/kg"},
      {"measurement": "Activity", "setting": "MCF7 [4]", "result": 73.6, "unit": "%"},
      {"measurement": "inhibition", "setting": "[5]", "result": "Dose-Dependent Effect"},
      {"measurement": "Activity", "setting": "MCF7 [6]", "result": 17.36, "unit": "%"},
      {"measurement": "Activity", "setting": "MCF7 [7]", "result": 13.2, "unit": "%"},
      {"measurement": "half-life", "setting": "[8]", "result": 17, "unit": "h"},
      {"measurement": "IC50", "setting": "MDA-MB-231", "result": "> 50", "unit": "µM"},
      {"measurement": "Activity", "setting": "MCF7 [9]", "result": 87.9, "unit": "%"},
      {"measurement": "Activity", "setting": "MCF7 [10]", "result": 38.75, "unit": "%"}
    ]}
  ]
}
